Bioassay records deposited in PubChem BioAssay by SRMLSC.
PostGolgi yeast – growth inhibition of a yeast mutant, post-Golgi transport screen; post-Golgi transport phenotypic cell assay; inhibition, % at 10 µM; 98,000 tested, 0.9% active;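 also: yeast cells grown in 1536-well plates; yeast grown about 18 h at 30C before absorbance read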
Ecoli WT expand – growth inhibitors of E. coli BW25113 wild type. OD600 absorbance. AID 710. 98,000 tested, 0.15% active. growth inhibition, % at 100 µM;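 active = growth inhibition above about 50% at one test dose, limit read from the data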;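 also: growth measured after 20 h incubation at 37 °C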
tolC growth inh – E. coli tolC mutant growth inhibition; E. coli BW25113 tolC mutant growth, OD615; growth inhibition, % at 10 µM (by protocol); 65,000 tested, 2.2% active;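 active = growth inhibition at or above a cutoff equal to the mean over every tested compound plus 3 SD, cut at about 60% in these data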;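 also: growth measured after 20 h incubation at 37 °C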
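Test system: tolC-deleted E. coli BW25113 | Medium: LB with kanamycin 50 µg/mL | Compound dosing: Single concentration, 10 µM final per compound | Schedule: 37 °C, 20 h exposure | Measured by: OD at 615 nm | Evaluation: Percent growth inhibition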
PostGolgi ctrl – inhibits growth of the yeast control strain; efflux-deficient yeast background strain, growth absorbance A615, 16 h; inhibition, % at 10 µM; 98,000 tested, 5% active; AID 738
Active calls of the source: *. Only some compounds are listed: those with a hit (about 6.3% of all), similar ones and a draw of the others. Rule as the data show it, unless noted: active = inhibition above about 30%; inactive = the rest.

How did Cc1ccc(C(=O)NC(N2CCCC2)C(Cl)(Cl)Cl)cc1 (stereo unspecified) do in these assays?
PostGolgi yeast: -1; Ecoli WT expand: -1; PostGolgi ctrl: -4

How did CC(=O)N[C@H]1C[C@@H]1c1ccccc1 do in these assays?
PostGolgi yeast: -1; Ecoli WT expand: 9; tolC growth inh: 10; PostGolgi ctrl: -6

How did CCOC(=O)c1c(NS(C)(=O)=O)sc2c1CCC(C)C2 (stereo unspecified) do in these assays?
PostGolgi yeast: -3; Ecoli WT expand: -6; tolC growth inh: 12; PostGolgi ctrl: 32*

Results for CCn1cc(C(=O)O)c(=O)c2cc(Br)ccc21 ?
PostGolgi yeast: 6; Ecoli WT expand: 19; PostGolgi ctrl: 14

What do the screens show for `Cn1c(SCCCC(=O)c2ccc(Br)cc2)nnc1-c1ccncc1`?
PostGolgi yeast: -5; Ecoli WT expand: 5; PostGolgi ctrl: -1

Results for Cc1occc1-c1nnc(SCC(=O)c2ccc(F)cc2)n1Cc1ccco1 ?
PostGolgi yeast: -2; Ecoli WT expand: -6; tolC growth inh: 20; PostGolgi ctrl: 14

What do the screens show for `CC(CN1CCN(c2ccccc2)CC1)c1ccccc1` (stereo unspecified)?
PostGolgi yeast: 12; Ecoli WT expand: 6; PostGolgi ctrl: -3

How did O=S(=O)(Nc1ncnc2sc3c(c12)CCC3)c1ccc(Cl)s1 do in these assays?
PostGolgi yeast: 3; Ecoli WT expand: -2; tolC growth inh: 63*; PostGolgi ctrl: 21

Results for CSc1nc2ccc(NS(=O)(=O)c3ccc4c(c3)OCCO4)cc2s1 ?
PostGolgi yeast: 8; Ecoli WT expand: -10; tolC growth inh: 100*; PostGolgi ctrl: 32*

How did Cc1ccc(N=c2oc3cc(O)ccc3cc2C(N)=O)cc1 do in these assays?
PostGolgi yeast: 30*; Ecoli WT expand: -2; tolC growth inh: 18; PostGolgi ctrl: 58*

What do the screens show for `Cc1cc(N=Cc2c(O)n(-c3ccc4c(c3)OCO4)c(=O)c3ccccc23)ccn1`?
PostGolgi yeast: 0; Ecoli WT expand: -1; tolC growth inh: -4; PostGolgi ctrl: 30*

Results for CCOC(=O)c1sc(Nc2ccccc2)nc1C ?
PostGolgi yeast: 5; Ecoli WT expand: -1; PostGolgi ctrl: 11

What do the screens show for `O=C(CSc1ccc2nnc(-c3ccc(Cl)cc3)n2n1)N1CCN(c2ccccc2)CC1`?
tolC growth inh: -8

What do the screens show for `Cc1ccc(N2CCN(S(=O)(=O)c3ccc(F)c(C)c3)CC2)c(C)c1`?
PostGolgi yeast: -2; Ecoli WT expand: -17; tolC growth inh: 33; PostGolgi ctrl: 28

What do the screens show for `CN(C(=O)c1cnc(N2CCN(c3ncccn3)CC2)c2ccccc12)c1ccc(Cl)cc1`?
PostGolgi yeast: -3; Ecoli WT expand: -26; tolC growth inh: 19; PostGolgi ctrl: 73*

Results for O=C(c1ccco1)N1CCN(Cc2ccc(Cl)cc2)CC1 ?
PostGolgi yeast: -4; Ecoli WT expand: 13; tolC growth inh: -1; PostGolgi ctrl: 35*

Results for CCOC(=O)C1=C(c2ccccc2)Nc2c(c(=O)n(C)c(=O)n2C)C1c1ccc(O)c(OC)c1 (stereo unspecified) ?
PostGolgi yeast: 0; Ecoli WT expand: -4; PostGolgi ctrl: 14

How did Fc1cccc(-c2cc3nc4c(c(N5CCOCC5)n3n2)CCCC4)c1 do in these assays?
PostGolgi yeast: 16; Ecoli WT expand: -7; tolC growth inh: 100*; PostGolgi ctrl: 70*

How did Cc1ccc(C)c2[nH]c(=O)c(CCNC(=O)c3ccc(Br)o3)cc12 do in these assays?
tolC growth inh: 3

Results for CCCCCCc1ccc(-c2ncc(N)cn2)cc1 ?
PostGolgi yeast: -1; Ecoli WT expand: 15; tolC growth inh: 100*; PostGolgi ctrl: 32*

How did CCCc1ccc(Oc2cn[nH]c2-c2ccc(O)c(C)c2O)cc1 do in these assays?
PostGolgi yeast: 80*; Ecoli WT expand: 12; tolC growth inh: 100*; PostGolgi ctrl: 92*

How did CC(=O)C1=C(N2CCCCC2)CCC1=O do in these assays?
PostGolgi yeast: -1; Ecoli WT expand: 4; tolC growth inh: -20; PostGolgi ctrl: 32*

Results for O=C(Nc1cccnc1)C1(c2ccc(Cl)cc2)CCCC1 ?
PostGolgi yeast: -2; Ecoli WT expand: -6; PostGolgi ctrl: -10

How did CCOC(=O)CSc1nc2cc(C(=O)NCc3ccco3)ccc2c(=O)n1C1CCCCC1 do in these assays?
PostGolgi yeast: -7; Ecoli WT expand: 0; tolC growth inh: -3; PostGolgi ctrl: 45*

How did COc1ccc(C(=O)N(Cc2nc(-c3ccc(C)cc3)no2)C(C)C)cc1OC do in these assays?
PostGolgi yeast: 1; Ecoli WT expand: 3; tolC growth inh: 6; PostGolgi ctrl: 7

Results for COC(=O)C1=C(C)N=C2SC(C)C(=O)N2C1c1ccc(C(=O)OC)cc1 (stereo unspecified) ?
PostGolgi yeast: -2; Ecoli WT expand: 14; tolC growth inh: 4; PostGolgi ctrl: 36*

How did O=C1c2ccccc2C(=O)N1CCCCN(C(=O)c1ccco1)c1ccc(Cl)cc1 do in these assays?
PostGolgi yeast: 2; Ecoli WT expand: -10; tolC growth inh: 45; PostGolgi ctrl: 31*
